The record followed here is ChEMBL document CHEMBL1128589, “Novel benzo[b]quinolizinium cations as uncompetitive N-methyl-D-aspartic acid (NMDA) antagonists: the relationship between log D and agonist independent (closed) NMDA channel block” (J Med Chem, 1995).

The target in one data set is Glutamate NMDA receptor. Put plainly: Affinity against 3[H]TCP binding to N-methyl-D-aspartate glutamate receptor in rat brain membranes. It is filed as cell membranes.
The nature of data set [1]: logD value was determined. Format: physicochemical. The conditions noted are these: octanol/water.
The nature of data set [2]: Inhibitory activity against NMDA open channel block. It is filed as functional. The method, boiled down:
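Superfused oocytes got a single inhibitor application per cell during NMDA response. Current at 300 s was normalized to the initial NMDA current. Inhibition = (mean control (NMDA alone) − test)/control × 100%.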

The nature of data set [3]: pKa value was determined. It is filed as physicochemical.
Data set [4] can be described thus: Inhibitory activity against NMDA closed channel block. It is filed as functional. The method, boiled down: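 Oocytes (stage V-VI, defolliculated with 0.2% collagenase) were held 48-72 h at 18-22 °C in ND96 and superfused at ~4 mL/min. Controls were two 100 µM NMDA pulses 15 min apart. Cells then sat 30 min in 10 µM 7-chlorokynurenate plus inhibitor, were washed 1-2 min and retested with 100 µM NMDA. 100 µM kainate served as internal control. One application per cell.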

The nature of data set [5]: Ratio (closed/open) was determined. Format: functional. The method, boiled down: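 Oocytes injected with forebrain-derived RNA and held 48–72 h at 18–22 °C, then superfused. Open block: current 300 s after NMDA plus inhibitor, normalised to initial NMDA current, expressed as % of NMDA-alone controls, one application per cell. Closed block: 30 min inhibitor with 10 µM 7-chlorokynurenate, 1–2 min wash, then 100 µM NMDA, with 100 µM kainate as internal control. Ratio = closed/open IC50.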

Take `COc1cccc2c1C1c3cccc[n+]3C2CC1(c1ccoc1)c1ccoc1` (racemic): the Ki on Glutamate NMDA receptor stood at 6 nM. Moreover, the logD in data set [1] was -3.66.

Consider `COc1ccc[n+]2c1C1c3ccccc3C2CC1(c1ccoc1)c1ccoc1` (racemic), for which the affinity at Glutamate NMDA receptor, expressed as Ki, was 19 nM. This counts as double-digit nanomolar.

Compound `Brc1ccc(Br)c2c1C1CC(c3ccoc3)(c3ccoc3)C2c2cccc[n+]21` (racemic) returned a Ki on Glutamate NMDA receptor of 345 nM.

For the compound `c1ccc2c(c1)C1CC(c3ccoc3)(c3ccoc3)C2c2c3ccccc3cc[n+]21` (racemic), affinity on Glutamate NMDA receptor was put at a Ki of 19 nM.

Regarding `Oc1ccc2c(c1)C1c3cccc[n+]3C2CC1(c1ccoc1)c1ccoc1` (racemic), the IC50 stood at 7.3 nM in data set [2] and 1030 nM in data set [4]. The compound further returned a Ki on Glutamate NMDA receptor of 2.1 nM. Further, the pKa in data set [3] was determined as 8.8. Also, the logD in data set [1] amounted to 0.32. The Ratio in data set [5] is 142.

On to `OCc1cccc2c1C1c3cccc[n+]3C2CC1(c1ccoc1)c1ccoc1` (racemic), for which, at Glutamate NMDA receptor, the Ki was found to be 159 nM. This counts as sub-micromolar.

Turning to `Oc1cccc2c1C1c3cccc[n+]3C2CC1(c1ccoc1)c1ccoc1` (racemic), the IC50 in data set [2] came out at 9.13 nM; in data set [4], 3860 nM. On Glutamate NMDA receptor, this compound registered a Ki of 1.8 nM. In addition, the pKa in data set [3] is 8.6. Besides, the logD in data set [1] was -0.81. In addition, in data set [5], the Ratio was determined as 422.

In turn, `Oc1cccc2c1C1c3cccc[n+]3C2CC1(c1ccccc1)c1ccccc1` (racemic) registered a Ki on Glutamate NMDA receptor of 12 nM. Further, the pH-dependent lipophilicity (logD) in data set [1] came out at 1.75.

On to `C[C@]12N[C@H](Cc3ccccc31)c1ccccc12` [DIZOCILPINE], for which the figures for the IC50 in data set [2] and in data set [4] were 23 nM and 40 nM, respectively. The compound further showed a pKa in data set [3] of 5.81. The Ratio in data set [5] is 1.6.

On Glutamate NMDA receptor, `Clc1cccc2[n+]1C1CC(c3ccoc3)(c3ccoc3)C2c2ccccc21` (racemic) returned a Ki of 633 nM.

The compound `COC(=O)C12CC(c3ccoc3)(c3ccoc3)C(c3ccccc31)c1cccc[n+]12` (racemic) displayed a Ki at Glutamate NMDA receptor of 39 nM.

In turn, `CCCCCCCCOc1cccc2c1C1c3cccc[n+]3C2CC1(c1ccoc1)c1ccoc1` (racemic) came in with a Ki on Glutamate NMDA receptor of 3380 nM.

Turning to `COc1c(Cl)ccc2c1C1c3cccc[n+]3C2CC1(c1ccoc1)c1ccoc1` (racemic), the Ki at Glutamate NMDA receptor came out at 64 nM. This Ki is about 53-fold lower than that of the compound before.

Compound `c1ccc2c(c1)C1CC(c3ccoc3)(c3ccoc3)C2c2cccc[n+]21` (racemic) had a Ki on Glutamate NMDA receptor of 2 nM.

Turning to `N#CC12CC(c3ccoc3)(c3ccoc3)C(c3ccccc31)c1cccc[n+]12` (racemic), the inhibition constant (Ki) on Glutamate NMDA receptor amounted to 10 nM.

Turning to `c1ccc(C2(N3CCCCC3)CCCCC2)cc1` [PHENCYCLIDINE], the IC50 in data set [2] stood at 270 nM; in data set [4], 450 nM. The pKa in data set [3] was determined as 9.97. In addition, the Ratio in data set [5] amounted to 1.7.

With `O=C(O)c1ccc2c(c1)C1c3cccc[n+]3C2CC1(c1ccoc1)c1ccoc1` (racemic), on Glutamate NMDA receptor, the Ki was over 10000 nM. Further, the logD in data set [1] was determined as 1.76.

In turn, `O=S(=O)([O-])c1cccc2c1C1c3cccc[n+]3C2CC1(c1ccoc1)c1ccoc1` (racemic) gave an inhibition constant Ki at Glutamate NMDA receptor of over 10000 nM.

In turn, `Oc1ccc2[n+](c1)C1CC(c3ccoc3)(c3ccoc3)C2c2ccccc21` (racemic) showed a Ki on Glutamate NMDA receptor of 1530 nM.

For `CC12CC(c3ccoc3)(c3ccoc3)C(c3ccccc31)c1cccc[n+]12` (racemic), at Glutamate NMDA receptor, the Ki was found to be 1.2 nM.

Turning to `Oc1cc(O)c2c(c1)C1CC(c3ccoc3)(c3ccoc3)C2c2cccc[n+]21` (racemic), on Glutamate NMDA receptor, the Ki is 125 nM. Compared with the last compound, the Ki is about 100-fold higher.

For `c1ccc(C2(c3ccccc3)CC3c4ccccc4C2c2cccc[n+]23)cc1` (racemic), the half-maximal inhibitory concentration (IC50) in data set [2] was found to be 32 nM; in data set [4], 18100 nM. Moreover, in data set [3], the pKa worked out at 11.7. This compound yielded a logD in data set [1] of -2.54. Besides, the Ratio in data set [5] amounted to 564.

Turning to `Oc1cccc2[n+]1C1CC(c3ccoc3)(c3ccoc3)C2c2ccccc21` (racemic), on Glutamate NMDA receptor, the affinity corresponds to a Ki of 3780 nM.

`Oc1ccc[n+]2c1C1c3ccccc3C2CC1(c1ccoc1)c1ccoc1` (racemic): the IC50 came out at 557 nM in data set [2] and 24800 nM in data set [4]. The compound also came in with a Ki at Glutamate NMDA receptor of 294 nM. Moreover, the pKa in data set [3] is 4.88. The same compound registered a logD in data set [1] of 1.66. Besides, the Ratio in data set [5] turned out to be 44.6.

Regarding `Fc1ccc2c(c1)C1c3cccc[n+]3C2CC1(c1ccoc1)c1ccoc1` (racemic), the affinity at Glutamate NMDA receptor, expressed as Ki, was 3.6 nM. Moreover, in data set [1], the pH-dependent lipophilicity (logD) was 0.75.

`CCOC1(OCC)C2c3ccccc3C([n+]3ccccc32)C1(C)C` (racemic): the half-inhibitory concentration (IC50) worked out at 27 nM in data set [2] and 14200 nM in data set [4]. In addition, the pKa in data set [3] came to 12.2. For the same compound, in data set [5], the Ratio came out at 527.

`COc1cc(OC)c2c(c1)C1CC(c3ccoc3)(c3ccoc3)C2c2cccc[n+]21` (racemic): the Ki at Glutamate NMDA receptor was determined as 3790 nM.

On Glutamate NMDA receptor, `Oc1c(Cl)ccc2c1C1c3cccc[n+]3C2CC1(c1ccoc1)c1ccoc1` (racemic) returned a Ki of 24 nM. Further, the logD in data set [1] was -0.99.

`Oc1ccc2c(c1)C1CC(c3ccoc3)(c3ccoc3)C2c2cccc[n+]21` (racemic) yielded a Ki at Glutamate NMDA receptor of 29 nM.

As a reminder, the Ki is the dissociation constant of the complex between target and ligand, obtained from inhibition or displacement. A word on the logD: it is the decadic logarithm of the distribution of all forms, ionised or not, between an organic phase and buffer at a given pH. In general, IC50 refers to the concentration at which inhibition is half-maximal. Low readings indicate greater potency, high ones weaker potency. What is called pKa is the negative logarithm of the acid dissociation constant. The low end stands for a stronger acid or weaker base, the high end for a weaker acid or stronger base.
